# Test results published in ChEMBL document CHEMBL4706495, “A novel class of small molecule inhibitors with radioprotective properties” (Eur J Med Chem, 2020).
# Legend:
# Jurkat [1] = assay: Cytotoxicity against human Jurkat cells assessed as cell viability at 10 uM measured after 48 hrs by WST-1 assay relative to control; assay type: functional; conditions: read-out: Activity
# Procedure, shortened: (§1)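 Ten-line human panel (9 cancer, 1 non-cancerous). Cells were seeded at a pre-established optimal density (500–30 × 10³ per well) and settled overnight. Compounds came from 10 mM DMSO stocks and were tested at two concentrations. WST-1 readout followed the manufacturer's protocol at the end of cultivation. Viability is expressed as % of untreated control cells, mean of three independent experiments.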
# MOLT-4 [2] = assay: Cytotoxicity against human MOLT-4 cells assessed as cell viability at 10 uM measured after 48 hrs by WST-1 assay relative to control; assay type: functional; conditions: read-out: Activity; procedure, shortened: as §1
# A549 [3] = assay: Cytotoxicity against human A549 cells assessed as cell viability at 10 uM measured after 48 hrs by WST-1 assay relative to control; assay type: functional; conditions: read-out: Activity; procedure, shortened: as §1
# HT-29 [4] = assay: Cytotoxicity against human HT-29 cells assessed as cell viability at 10 uM measured after 48 hrs by WST-1 assay relative to control; assay type: functional; conditions: read-out: Activity; procedure, shortened: as §1
# PANC-1 [5] = assay: Cytotoxicity against human PANC-1 cells assessed as cell viability at 10 uM measured after 48 hrs by WST-1 assay relative to control; assay type: functional; conditions: read-out: Activity; procedure, shortened: as §1
# A2780 [6] = assay: Cytotoxicity against human A2780 cells assessed as cell viability at 10 uM measured after 48 hrs by WST-1 assay relative to control; assay type: functional; conditions: read-out: Activity; procedure, shortened: as §1
# HeLa [7] = assay: Cytotoxicity against human HeLa cells assessed as cell viability at 10 uM measured after 48 hrs by WST-1 assay relative to control; assay type: functional; conditions: read-out: Activity; procedure, shortened: as §1
# MCF7 [8] = assay: Cytotoxicity against human MCF7 cells assessed as cell viability at 10 uM measured after 48 hrs by WST-1 assay relative to control; assay type: functional; conditions: read-out: Activity; procedure, shortened: as §1
# SAOS-2 [9] = assay: Cytotoxicity against human SAOS-2 cells assessed as cell viability at 10 uM measured after 48 hrs by WST-1 assay relative to control; assay type: functional; conditions: read-out: Activity; procedure, shortened: as §1
# [10] = Cytotoxicity against human MRC5 cells assessed as cell viability at 10 uM measured after 48 hrs by WST-1 assay relative to control; assay type: cell-based; conditions: read-out: Activity; procedure, shortened: as §1
# Jurkat [11] = assay: Cytotoxicity against human Jurkat cells assessed as cell viability at 100 uM measured after 48 hrs by WST-1 assay relative to control; assay type: functional; conditions: read-out: Activity; procedure, shortened: as §1
# MOLT-4 [12] = assay: Cytotoxicity against human MOLT-4 cells assessed as cell viability at 100 uM measured after 48 hrs by WST-1 assay relative to control; assay type: functional; conditions: read-out: Activity; procedure, shortened: as §1
# A549 [13] = assay: Cytotoxicity against human A549 cells assessed as cell viability at 100 uM measured after 48 hrs by WST-1 assay relative to control; assay type: functional; conditions: read-out: Activity; procedure, shortened: as §1
# HT-29 [14] = assay: Cytotoxicity against human HT-29 cells assessed as cell viability at 100 uM measured after 48 hrs by WST-1 assay relative to control; assay type: functional; conditions: read-out: Activity; procedure, shortened: as §1
# PANC-1 [15] = assay: Cytotoxicity against human PANC-1 cells assessed as cell viability at 100 uM measured after 48 hrs by WST-1 assay relative to control; assay type: functional; conditions: read-out: Activity; procedure, shortened: as §1
# A2780 [16] = assay: Cytotoxicity against human A2780 cells assessed as cell viability at 100 uM measured after 48 hrs by WST-1 assay relative to control; assay type: functional; conditions: read-out: Activity; procedure, shortened: as §1
# HeLa [17] = assay: Cytotoxicity against human HeLa cells assessed as cell viability at 100 uM measured after 48 hrs by WST-1 assay relative to control; assay type: functional; conditions: read-out: Activity; procedure, shortened: as §1
# MCF7 [18] = assay: Cytotoxicity against human MCF7 cells assessed as cell viability at 100 uM measured after 48 hrs by WST-1 assay relative to control; assay type: functional; conditions: read-out: Activity; procedure, shortened: as §1
# SAOS-2 [19] = assay: Cytotoxicity against human SAOS-2 cells assessed as cell viability at 100 uM measured after 48 hrs by WST-1 assay relative to control; assay type: functional; conditions: read-out: Activity; procedure, shortened: as §1
# [20] = Cytotoxicity against human MRC5 cells assessed as cell viability at 100 uM measured after 48 hrs by WST-1 assay relative to control; assay type: cell-based; conditions: read-out: Activity; procedure, shortened: as §1
# A549 [21] = assay: Cytotoxicity against human A549 cells assessed as reduction in cell viability incubated for 24 hrs by MTT assay; assay type: functional, cell-based; conditions: A549, 24 h
# Procedure, shortened: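 A-549 cells in DMEM with 10% FBS and 1% penicillin-streptomycin were attached overnight. Compounds were prepared in PBS and serially diluted in DMEM, then incubated 24 h. Viability was read by colorimetric MTT reduction against an untreated control on each plate (100%). IC50 came from four-parameter nonlinear regression of the log concentration-response curve, mean ± SEM. MTC is the highest concentration not differing from control (t-test).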
# A549 [22] = assay: Cytotoxicity against human A549 cells assessed as maximum tolerated concentration incubated for 24 hrs by MTT assay; assay type: functional
# Procedure, shortened: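 A-549 cells in DMEM with 10% FBS and 1% penicillin-streptomycin, left to attach overnight. Compounds made up in PBS, serially diluted in DMEM, incubated 24 h, then viability read by MTT reduction against untreated controls on each plate. MTC taken as the highest concentration showing no significant difference from non-treated control (t-test).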
# MOLT-4 [23] = assay: Radioprotective activity against gamma irradiation-induced apoptosis in human MOLT-4 cells assessed as viable cells at 100 uM pretreated with compound for 1 hr followed by gamma irradiation and measured after 24 hrs by annexinV/propidium iodide staining based flow cytometry (reference value: 40 %); assay type: functional; conditions: MOLT-4, light or radiation study, time 25 hrs, read-out: Activity
# [24] = Toxicity in C57Bl/6 mouse assessed as mouth death at 100 mg/kg, ip measured after 30 days; assay type: organism-based; conditions: in vivo, 720 h, time 30 day
# Procedure, shortened: (§2)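 Safety in C57Bl/6 mice (27 ± 3 g) given a single 100 mg/kg i.p. injection without irradiation. Deaths, adverse effects and body weight followed over 30 days against an untreated control group. Weight reported as change from day 0.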
# [25] = Toxicity in C57Bl/6 mouse assessed as adverse effects at 100 mg/kg, ip measured after 30 days; assay type: organism-based; conditions: in vivo, 720 h, time 30 day; procedure, shortened: as §2
# [26] = Toxicity in C57Bl/6 mouse assessed as average body weight at 100 mg/kg, ip and measured immediately (reference value: 26.3 +/- 2.4 g); assay type: organism-based; conditions: in vivo
# [27] = Toxicity in C57Bl/6 mouse assessed as average body weight at 100 mg/kg, ip measured after 30 days (reference value: 27 +/ 3.2 g); assay type: organism-based; conditions: in vivo, 720 h, time 30 day
# [28] = Toxicity in C57Bl/6 mouse assessed as change in body weight at 100 mg/kg, ip measured after 30 days (reference value: 103 +/- 12 %); assay type: organism-based; conditions: in vivo, 720 h, time 30 day
# Mus musculus [29] = assay: Radioprotective activity in C57Bl/6 mouse assessed as median survival time at 100 mg/kg, ip administered 5 min prior to gamma-irradation at 8.5 Gy and measured after 30 days (reference value: 12 days); assay type: functional
# Mus musculus [30] = assay: Radioprotective activity in C57Bl/6 mouse assessed as average body weight at 100 mg/kg, ip administered 5 min prior to gamma-irradation at 8.5 Gy and measured immediately (reference value: 25.4 +/- 2.6 g); assay type: functional
# [31] = Immuno-toxicity in C57Bl/6 mouse assessed as decrease in absolute number of lymphocytes at 100 mg/kg, ip measured after 7 to 12 days post-treatment by flow cytometry; assay type: organism-based; conditions: in vivo, time 7-12 day
# HT-29 [32] = assay: Cytotoxicity against human HT-29 cells assessed as growth percent at 100 uM by WST-1 assay relative to control; assay type: functional; conditions: HT-29, read-out: Activity, time 48 hrs
# MCF7 [33] = assay: Cytotoxicity against human MCF7 cells assessed as growth percent at 100 uM by WST-1 assay relative to control; assay type: functional; conditions: MCF7, read-out: Activity, time 48 hrs
Structure (SMILES),viability at 10 µM (Jurkat [1]),viability at 10 µM (MOLT-4 [2]),viability at 10 µM (A549 [3]),viability at 10 µM (HT-29 [4]),viability at 10 µM (PANC-1 [5]),viability at 10 µM (A2780 [6]),viability at 10 µM (HeLa [7]),viability at 10 µM (MCF7 [8]),viability at 10 µM (SAOS-2 [9]),"viability at 48 h, 10 µM [10]",viability at 100 µM (Jurkat [11]),viability at 100 µM (MOLT-4 [12]),viability at 100 µM (A549 [13]),viability at 100 µM (HT-29 [14]),viability at 100 µM (PANC-1 [15]),viability at 100 µM (A2780 [16]),viability at 100 µM (HeLa [17]),viability at 100 µM (MCF7 [18]),viability at 100 µM (SAOS-2 [19]),"viability at 48 h, 100 µM [20]",also measured
Cc1ccccc1OCC(O)CN1CCN(CCO)CC1 (stereo unspecified),106%,104%,95%,98%,102%,101%,102%,103%,103%,97%,92%,86%,114%,151%,116%,79%,96%,95%,84%,104%,IC50 (A549 [21]): 3400 µM; MTD (A549 [22]): 0.39 mM; viability at 100 µM (MOLT-4 [23]): 62%; Activity [24]: Non-Toxic; Activity [25]: Non-Toxic; Activity [26]: 26.2 g; Activity [27]: 27.2 g; Activity [28]: 104%; MST (Mus musculus [29]): 7 days; Activity (Mus musculus [30]): 27.3 g; Activity [31]: Toxic
OCCN1CCN(CC(O)COc2cccc3ccccc23)CC1 (stereo unspecified),96%,98%,98%,93%,102%,97%,99%,103%,97%,102%,76%,83%,107%,53%,101%,77%,129%,64%,97%,78%,growth at 100 µM (HT-29 [32]): 53%; growth at 100 µM (MCF7 [33]): 64%; IC50 (A549 [21]): 420 µM; MTD (A549 [22]): 0.07 mM; viability at 100 µM (MOLT-4 [23]): 59%
